According to ChEMBL document CHEMBL1158739, “Chemical constituents of the fruits of Morinda citrifolia (Noni) and their antioxidant activity” (J Nat Prod, 2005):

Experiments:
[1] = Antioxidant activity assessed as 3-morpholinosydnonimine-derived peroxynitrite free radical scavenging activity after 5 mins
[2] = Antioxidant activity assessed as authentic peroxynitrite free radical scavenging activity after 5 mins
[3] = system: Radical scavenging activity; test: Antioxidant activity assessed as DPPH radical scavenging activity after 30 mins; type: functional
How it was run: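 Samples in DMSO were plated in triplicate with 200 µM DPPH in EtOH, 37 °C, 30 min, dark, and absorbance read at 515 nm. Percent scavenging was taken against the DMSO control, with gallic acid as positive control. Screening was at 200 µg/mL final, and actives were retested at 2.5–20 µg/mL. IC50 came from linear regression extrapolation.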

[4] = Antioxidant activity assessed as 3-morpholinosydnonimine-derived peroxynitrite free radical scavenging activity […]; type: functional
How it was run: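 Peroxynitrite was generated from SIN-1 (10 µM) and measured as oxidation of dihydrorhodamine 123, working solution 5 µM. Buffer was nitrogen-purged 50 mM Na2HPO4, 50 mM NaH2PO4, 90 mM NaCl and 5 mM KCl with 5 mM DTPA. Run at room temperature, fluorescence read at ex 485/em 530 nm; background and final intensities taken 5 min after treatment.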

[5] = Antioxidant activity assessed as authentic peroxynitrite free radical scavenging activity […]; type: functional
How it was run: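 Authentic peroxynitrite (10 µM, in 0.3 N NaOH) oxidizing dihydrorhodamine 123, working solution 5 µM. Buffer was nitrogen-purged 50 mM Na2HPO4, 50 mM NaH2PO4, 90 mM NaCl and 5 mM KCl with 5 mM DTPA. Room temperature, fluorescence at ex 485/em 530 nm; background and final intensities read 5 min after treatment.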

IC50 [1]	IC50 [2]	IC50 [3]	IC50 [4]	IC50 [5]	SMILES
> 30 µM	> 30 µM	> 30 µM	–	–	CO[C@@]1(CO)O[C@H](CO)[C@@H](O)[C@@H]1O
–	–	> 30 µM	> 30 µM	> 30 µM	COC(=O)C1=CO[C@@H](O[C@@H]2O[C@H](CO)[C@@H](O)[C@H](O)[C@H]2O)[C@@H]2[C@@H](CO)C[C@H](O)[C@H]12
> 30 µM	> 30 µM	> 30 µM	–	–	CO[C@]1(CO)O[C@H](CO)[C@@H](O)[C@@H]1O
> 30 µM	> 30 µM	> 30 µM	–	–	COC(=O)C1=CO[C@@H](O[C@@H]2O[C@H](CO)[C@@H](O)[C@H](O)[C@H]2O)[C@H]2[C@@H]1[C@@H]1O[C@@H]1[C@@]2(O)CO
> 30 µM	> 30 µM	> 30 µM	–	–	COC(=O)C1=CO[C@@H](O[C@@H]2O[C@H](CO)[C@@H](O)[C@H](O)[C@H]2O)C2C1[C@@H]1O[C@@H]1[C@]21O[C@H]1O (single isomer, unassigned; epimer a) [CITRIFOLININ B EPIMER A]
–	–	16.9 µM	–	–	O=C/C=C/c1ccc2c(c1)O[C@@H](CO)[C@H](c1ccc(O)c(O)c1)O2 [AMERICANIN A]
> 30 µM	> 30 µM	> 30 µM	–	–	O=C1O[C@H]2C=C(CO)[C@@H](CO)[C@H]2[C@@H]1CO [BORRERIAGENIN]
> 30 µM	> 30 µM	> 30 µM	–	–	COC(=O)C1=CO[C@@H](O[C@@H]2O[C@H](CO)[C@@H](O)[C@H](O)[C@H]2O)C2C1[C@@H]1O[C@@H]1[C@]21O[C@@H]1O (stereo not given in full) [CITRIFOLININ B EPIMER B]
> 30 µM	> 30 µM	> 30 µM	–	–	Nc1ccn([C@@H]2O[C@H](CO)[C@@H](O)[C@H]2O)c(=O)n1 [CYTIDINE]
> 30 µM	> 30 µM	> 30 µM	–	–	O=C1O[C@H]2C=C(CO)[C@H]3[C@H](O[C@@H]4O[C@H](CO)[C@@H](O)[C@H](O)[C@H]4O)OC=C1[C@H]32 [DEACETYLASPERULOSIDE]
> 30 µM	> 30 µM	> 30 µM	–	–	COC(=O)C1=CO[C@@H](O[C@@H]2O[C@H](CO)[C@@H](O)[C@H](O)[C@H]2O)[C@H]2[C@@H]1C=C[C@@]21C=C(C(=O)c2ccc(O)c(OC)c2)C(=O)O1 [DEHYDROMETHOXYGAERTNEROSIDE]
> 30 µM	> 30 µM	> 30 µM	–	–	OC[C@H]1OC(O)[C@H](O)[C@@H](O)[C@@H]1O (stereo not given in full) [DEXTROSE]
> 30 µM	> 30 µM	> 30 µM	–	–	OC[C@@H](O)[C@@H](O)[C@H](O)[C@H](O)CO [MANNITOL]
> 30 µM	> 30 µM	> 30 µM	–	–	C[C@@H]1O[C@@H](OC[C@H]2O[C@@H](Oc3c(-c4ccc(O)cc4)oc4cc(O)cc(O)c4c3=O)[C@H](O)[C@@H](O)[C@@H]2O)[C@H](O)[C@H](O)[C@H]1O [NICOTIFLOROSIDE]
> 30 µM	> 30 µM	> 30 µM	–	–	CC[C@H](CC[C@@H](C)[C@H]1CC[C@H]2[C@@H]3CC=C4C[C@@H](O[C@@H]5O[C@H](CO)[C@@H](O)[C@H](O)[C@H]5O)CC[C@]4(C)[C@H]3CC[C@]12C)C(C)C [SITOGLUSIDE]

SMILES	IC50 [1]	IC50 [2]	IC50 [3]	IC50 [4]	IC50 [5]
CC(=O)OCC1=C[C@@H]2OC(=O)C3=CO[C@@H](O[C@@H]4O[C@H](CO)[C@@H](O)[C@H](O)[C@H]4O)[C@H]1[C@@H]32 [ASPERULOSIDE]	> 30 µM	> 30 µM	> 30 µM	–	–
CC(=O)OCC1=C[C@H](O)[C@@H]2C(C(=O)O)=CO[C@@H](O[C@H]3O[C@@H](CO)[C@H](O)[C@@H](O)[C@@H]3O)[C@H]12 [ASPERULOSIDIC ACID]	> 30 µM	> 30 µM	> 30 µM	–	–
O=C(O)c1cc(O)c(O)c(O)c1 [GALLIC ACID]	–	–	2.7 µM	–	–
